Only a selection was taken, and hits are over-represented in it overall.
H69AR inhibit: growth inhibitors of human H69AR lung tumor cells. H69AR lung tumor viability, ATP luminescence, 72 h; stronger effect = lower value. viability, % at 10 µM. actives 6% (n = 85,000). AID 598;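 active means viability at or below 40%; inactive means viability above 40%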;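 further: multidrug resistant small cell line overexpressing MRP-1 efflux transporter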
HCT116 bCat-KO: beta-catenin-lacking colon tumor cell growth suppression | HCT116 beta-catenin knockout viability, CellTiter-Glo, 60 h; stronger effect = lower value | viability, % at 10 µM | actives 1.5% (n = 140,000) | AID 818;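 active means viability at or under a set limit, the compound median less 4 SD, cut at about 6% in these data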
PTEN del growth: PTEN-deleted cell growth suppression; HCT116 PTEN-null viability, CellTiter-Glo, 60 h; stronger effect = lower value; viability, % at 10 µM; actives 1.2% (n = 140,000); AID 827;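 active means viability at or below a set limit, 4 SD under the median of all tested compounds, cut at about 3.7% in these data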;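 further: PTEN knockout HCT116 line with beta catenin targeted HCT116 as companion control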
HUVEC inhibit: human endothelial cell proliferation inhibition. HUVEC proliferation, CellTiter-Glo luminescence, 72 h; stronger effect = lower value. viability, % at 10 µM (by protocol). actives 1.1% (n = 86,000);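 active means viability at or below 30%; inactive means viability above 30%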
Lung fibro prol: blocks proliferation of human lung fibroblasts; LL 47 human lung fibroblast viability, ATP luminescence; stronger effect = lower value; AID 719; viability, % at 10 µM; actives 1.1% (n = 85,000);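 active means viability at or below 50% in the single dose screen; inactive means viability above 50%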;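 further: compound exposure lasted 72 h before the ATP readout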
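Test system: LL 47 human lung fibroblasts / Incubation: 72 h compound exposure at 37 °C after overnight plating / Technique: luminescent ATP detection, CellTiter-Glo / Compound dosing: 0.1% DMSO in all compound wells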
Numbers stand for hits; . = inactive; / = no result shown.

SMILES | H69AR inhibit | HCT116 bCat-KO | PTEN del growth | HUVEC inhibit | Lung fibro prol
COC(=O)Nc1nc2c(s1)CCCC2 | . | 1.1 | 1.0 | . | .
CC#CC[N+](C)(C)CCCCCCCCCCCC | / | 0.8 | 0.6 | / | /
COc1ccc2cc(C(c3nnnn3C3CCCC3)N3CCCCCC3)c3nnnn3c2c1 (stereo not drawn) | . | . | 2.3 | . | .
O=C(Nn1c(-c2ccccc2)nc2ccccc2c1=O)c1cccs1 | / | . | . | / | /
CCOC(=O)c1cc(-c2ccccc2)sc1NC(=O)C(C)OC(=O)c1cccnc1OCC (stereo not drawn) | / | . | . | / | /
COC(=O)CSc1nc2ccc(NC(=O)CSc3nnnn3Cc3ccccc3)cc2s1 | . | . | . | . | 31.4
Cc1[nH]n2c(=O)c3c(nc2c1-c1ccccc1)CCC3 | 24.9 | . | . | . | .
CN(Cc1cn(-c2ccccc2)nc1-c1ccc(Cl)cc1)C(=O)CCC(=O)O | / | . | . | / | /
CCOC(=O)c1c(C)[nH]c(C(=O)OCC(=O)Nc2ccc(OC)c(Cl)c2)c1C | / | . | . | / | /
COc1ccccc1/C=C/C(=O)NCC(=O)N/N=C/c1cc(Br)ccc1OC | 18.6 | . | . | . | .
CC(C)(C)c1ccc(C(=O)CC(=O)c2cc(Cl)ccc2O)cc1 | 25 | . | . | 7.6 | 46
CN(Cc1ccccc1)S(=O)(=O)c1ccc(Cl)c(C(=O)NCc2ccc3c(c2)OCO3)c1 | / | . | . | / | /
COc1cccc(-n2c(CN3CCN(c4ccccc4)CC3)nc3ccc([N+](=O)[O-])cc3c2=O)c1 | / | . | . | / | /
COc1ccc(-n2c(C)cc(-c3csc(NC(=O)c4ccc(S(=O)(=O)N(C)C)cc4)n3)c2C)cc1 | / | . | . | / | /
Cc1ccc(C)c(S(=O)(=O)Nc2ccccc2C(=O)Nc2ccccc2N2CCOCC2)c1 | / | . | . | / | /
COc1cccc(C(=O)Nc2ccc3nc(N4CCN(c5ncccn5)CC4)cc(C)c3c2)c1OC | / | 2.0 | 1.7 | / | /
CC1=C(C#N)c2nc(N)c(C#N)c(C)c2/C1=C\c1ccccc1 | 1.6 | / | / | 13 | 8.1
O=C(Nc1cccc(F)c1)c1c(F)c(F)c(F)c(F)c1F | . | . | . | . | .
COc1ccc(Nc2cnn(-c3nc4ccccc4s3)c(=O)c2Cl)cc1 | / | 5.1 | . | / | /
COc1cccc2sc(Nc3nc(-c4ccccn4)cs3)nc12 | / | 4.3 | 2.6 | / | /
CC(C)(C)c1nnc2sc(SCC(=O)c3cccs3)nn2c1=O | 14.4 | . | . | . | .
CCc1cc2c(=O)n(Cc3ccco3)c(SCc3c(C)noc3C)nc2s1 | 13 | . | . | . | 49
COc1ccc(CN(C(=O)CSc2nnc(-c3c[nH]c4ccccc34)o2)c2ccc(F)cc2)cc1OC | 11.1 | . | . | 18.0 | .
Cc1ccc(C(NC(=O)NC(C)c2ccccc2)C(Cl)(Cl)Cl)cc1F (stereo not drawn) | / | 6.1 | 3.4 | / | /
CCC(C)(c1nnnn1-c1c(C)cccc1C)N(N=O)c1ccccc1Cl (stereo not drawn) | / | . | . | / | /
SMILES | H69AR inhibit | HCT116 bCat-KO | PTEN del growth | HUVEC inhibit | Lung fibro prol
COc1ccc(N=c2ssnc2Cl)cc1 | 1.3 | . | . | . | .
CC1(c2ccc(Cl)cc2Cl)OCC(Cn2ccnc2)O1 (stereo not drawn) | 33.8 | . | . | . | .
COc1ccc(CCNC(=O)CNS(=O)(=O)c2cccs2)cc1OC | . | . | . | . | .
CC1=CC(C)C2COC(c3ccc[n+](C)c3)C1C2C (stereo not drawn) | / | . | . | / | /
COc1nc(OC)nc(Oc2ccc([N+](=O)[O-])cc2Cl)n1 | / | . | . | / | /
Cc1c(Br)c([N+](=O)[O-])nn1CC(=O)NCc1cccnc1 | . | . | . | . | .
Cc1ccc2nc(N(CCCN(C)C)C(=O)c3ccc4c(c3)CCCC4)sc2c1 | / | 3.4 | 1.0 | / | /
C=CCNC(=O)CCCc1ccccc1 | 1.4 | . | . | . | .
C=CCn1c(=N)c(C(=O)NCCCOC)cc2c(=O)n3cccc(C)c3nc21 | . | . | . | . | .
CCCCN(C)S(=O)(=O)c1ccc(C(=O)Nc2nnc(CSC)o2)cc1 | / | . | . | / | /
O=C(COC(=O)C(Cc1ccccc1)NC(=O)c1ccc(Cl)cc1)c1ccc(Cl)cc1 (stereo not drawn) | / | . | . | / | /
COc1cc2c(N3CCOCC3)cc(O)c(CC(=O)Nc3ccccc3)c2cc1OC | . | . | . | . | 48
Cc1ccc(C(=O)CN2/C(=C(\O)c3ccccc3)C(=O)c3ccccc3S2(=O)=O)c(C)c1 | 23.7 | . | . | . | .
CC(C(=O)N1CCc2ccccc21)N1CCc2ccccc2C1 (stereo not drawn) | / | . | . | / | /
N=c1c(C(=O)NCc2ccco2)cc2c(=O)n3ccccc3nc2n1Cc1ccccc1 | . | . | . | . | .
S=C(c1ccc(-c2ccccc2Cl)o1)N1CCCCC1 | / | . | . | / | /
Cc1nn2c(Nc3ccc(F)cc3)c3c(nc2c1-c1ccccc1)CCC3 | / | . | . | / | /
COC(=O)c1ccc(N=c2sc(C(=O)OC)cc(=O)n2C)cc1 | 24 | / | / | . | .
CCOC(=O)c1c(C)[nH]c(C2=NNC(=Nc3cccc(Cl)c3)SC2)c1C | / | 2.8 | 2.1 | / | /
COc1ccc2nc(NC(=O)c3cc(C)oc3C)sc2c1 | . | . | . | . | .
CC(C)(C)C(=O)NC(=S)Nc1ccc(F)cc1 | / | . | . | / | /
CCOC(=O)C1CCC(CN(Cc2ccccc2)S(=O)(=O)c2ccc([N+](=O)[O-])cc2)CC1 (stereo not drawn) | / | . | . | / | /
CCOC(=O)/C=C/S(=O)(=O)c1ccc(NC(C)=O)cc1 | -0.2 | . | . | . | 14
CCc1ccc(NC(=O)C(C)OC(=O)c2cccc(S(=O)(=O)N3CCc4ccccc4C3)c2)cc1 (stereo not drawn) | / | . | . | / | /
Oc1ccccc1-c1nc2cnccn2c1Nc1ccc2c(c1)OCCO2 | . | 4.3 | 3.3 | . | .
SMILES | H69AR inhibit | HCT116 bCat-KO | PTEN del growth | HUVEC inhibit | Lung fibro prol
OC(CN1CCN(c2ccccc2)CC1)c1c[nH]c2ccccc12 (stereo not drawn) | 38 | . | . | . | .
Cc1coc(NC(=O)CSc2nc(-c3ccncc3)cc(C(F)(F)F)c2C#N)n1 | 38 | . | . | . | .
O=C1N(Nc2ccccc2)C(c2ccc(Br)cc2)C12CCCC2 (stereo not drawn) | . | . | . | . | .
COC(=O)C1CCN(C(=O)c2ccccc2Oc2ccccc2)CC1 | . | . | . | . | .
CCOC(=O)CC1=C(C(=O)OCC)C(c2ccc(C)o2)C(C#N)=C(N)O1 (stereo not drawn) | . | . | . | . | .
COc1cc(NC(=O)c2ccco2)c(OC)cc1NC(=O)c1cc(OC)c(OC)c(OC)c1 | 24 | . | . | . | .
C/C(=N\Nc1cccc(Cl)c1)c1ccc(-n2ccnc2)cc1 | / | . | . | / | /

Screening results from PubChem.
